Screens deposited in PubChem BioAssay by The Scripps Research Institute Molecular Screening Center.
GPR7 antag = GPR7 receptor antagonists, primary screen, cell-based, fluorescence, single concentration. Neuropeptides B/W receptor type 1 (Homo sapiens), P48145. GPR7-expressing cells, fluorescence antagonist assay. inhibition, % at 4.4 µM. 290,000 compounds, 1.1% hits; in the data active = inhibition above about 16%, passing the limit was not always enough;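 note: cells stimulated with the agonist NPW; 0% = agonist with vehicle and 100% = vehicle without agonist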
Target sequence (P48145 whole entry, looked up): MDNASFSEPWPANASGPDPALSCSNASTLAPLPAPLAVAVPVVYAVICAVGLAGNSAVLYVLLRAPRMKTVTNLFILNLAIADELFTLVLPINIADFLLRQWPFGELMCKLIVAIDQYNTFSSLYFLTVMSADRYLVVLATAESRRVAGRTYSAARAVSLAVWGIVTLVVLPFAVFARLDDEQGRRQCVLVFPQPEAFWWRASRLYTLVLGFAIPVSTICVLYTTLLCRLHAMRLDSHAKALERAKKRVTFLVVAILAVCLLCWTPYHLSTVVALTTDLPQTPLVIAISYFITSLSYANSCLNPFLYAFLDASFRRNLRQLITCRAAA
TRPN1 ag = zebrafish TRPN1 channel agonists, primary screen, cell-based, HEK293, calcium fluorescence | activation, % at 3 µM | AID 1424, 2008 | 220,000 compounds, 0.18% hits | HEK293 zebrafish TRPN1-YFP, Fluo-8 calcium fluorescence; 100% = response to 87 µM carbachol | transient receptor potential cation channel N1 (TRPN1/NompC), Danio rerio;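 active = activation above its plate's cutoff, the mean activation of test wells on that plate plus 3 SD, cut at about 19% in these data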;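 note: 0% = DMSO alone and 100% = 87 µM carbachol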
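Material – zebrafish TRPN1-YFP in HEK293 cells · Doses – 3 µM single point · Schedule – dye 1 h 37 °C plus 30 min RT · Signal – Fluo-8 calcium fluorescence, excitation 470-495 nm, emission 515-575 nm · Read-out – % activation versus carbachol response · Control set – carbachol high, DMSO low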
OX1R antag-1 = OX1R (HCRTR1) antagonists, primary screen, fluorescence, CHO/OX1R cells, Fluo-8 calcium, orexin A | AID 434989, 2010 | Orexin/Hypocretin receptor type 1 (Homo sapiens), O43613 | 330,000 compounds, 0.43% hits | inhibition, % at 5 µM | Fluo-8 calcium fluorescence;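 active = inhibition above its plate's threshold, mean inhibition of all tested compounds on the plate plus 3 SD, cut at about 37% in these data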;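 note: 0% = orexin A challenge wells and 100% = SB-334867-A antagonist wells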
CHO parental Ca = ATP-evoked calcium signal inhibitors, parental CHO, primary screen, counter-screen for OX1R antagonist project, cell-based, fluorescence, Fluo-8 calcium dye; parental CHO-K1, ATP-induced calcium, Fluo-8 fluorescence; inhibition, % at 5.6 µM; 330,000 compounds, 0.63% hits; AID 463079, 2010;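 active = inhibition above that plate's mean sample inhibition plus 3 SD, cut at about 26% in these data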;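 note: 0% = ATP-challenged DMSO wells and 100% = DMSO wells without ATP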
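Measured by: calcium-sensitive Fluo-8 fluorescence / Test system: CHO parental line / Controls: ATP-challenged DMSO wells low, unchallenged DMSO wells high / Measure: % inhibition / Compound: single nominal dose of 5.6 µM per compound / Replicates: single well per compound, no replicates / Reagent: ATP as calcium-mobilizing challenge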
TRPML3 ag = human TRPML3 channel agonists, primary screen, cell-based, HEK293 TRPML3-YFP, Fluo-8 calcium fluorescence, 3 µM. Mucolipin-3 (Homo sapiens), Q8TDD5. 100% = the carbachol control signal. activation, % at 3 µM. 220,000 compounds, 0.29% hits;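 active = activation above its plate's cutoff, the mean activation of the plate's test wells plus 3 SD, cut at about 12% in these data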;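 note: 0% = DMSO only wells and 100% = carbachol wells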
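Material: TRPML3-YFP stable HEK293 cells | Dosing: One concentration, 3 µM nominal, 0.3% DMSO | Timing: 125 s total fluorescence read per well | Technique: Fluo-8 calcium dye fluorescence, ex 470-495, em 515-575 nm | Measure: Percent activation from peak-to-basal fluorescence ratio, scaled between DMSO and carbachol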
OX1R antag-2 = antagonists of human orexin 1 receptor (OX1R) | Orexin/Hypocretin receptor type 1 (Homo sapiens), O43613 | OX1R-expressing cells, FRET antagonist read-out | inhibition, % at 6.6 µM | 330,000 compounds, 1.8% hits | AID 485270, 2010; in the data active = inhibition mostly above about 38%, no sharp cut-off; inactive = mostly below about 40%;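 note: 0% = agonist challenge alone and 100% = reference antagonist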
Starred values were filed as active, the others as inactive; nt = no result given. Rows were chosen to be rich in hits. Some 3.2% of all compounds tested hit in one or more screens of this group.

SMILES	GPR7 antag	TRPN1 ag	OX1R antag-1	CHO parental Ca	TRPML3 ag	OX1R antag-2
O=C(NC1CCN(Cc2ccccc2)CC1)C1CCCN(S(=O)(=O)c2cccc3nonc23)C1 (centres undefined)	5	2	-19	-19	2	70*
O=C(CCCn1c(=O)c2sccc2n(CC(=O)OCc2ccccc2)c1=O)NCc1ccco1	-2	1	-11	0	1	3
COCCNC(=O)CCC1CCN(Cc2ccc(-c3ccccc3)cc2)CC1	-6	nt	-21	-5	nt	10
CCOc1ccc2nc3cc(NCc4ccc(OC)cc4)ccc3c(N)c2c1	-8	nt	10	2	nt	44*
Cc1nc(Nc2ccc(Cl)cc2)c(C#N)c(=O)[nH]1	-18	nt	-12	8	nt	10
Cc1c(C(=O)Nc2ccc(F)cc2)nnn1-c1cccc(C(F)(F)F)c1	-19	7	4	49*	2	36
COCCOC(=O)c1c(NC(=O)CN2CCCc3ccccc32)sc(C(N)=O)c1C	-1	-1	-4	-18	0	13
CN1CCS/C1=C/C=C1/SC(=S)N(Cc2ccccc2)C1=O	8	3	41	23	1	21
O=[N+]([O-])c1cc(Br)c(O)c(/C=N/Nc2nnnn2-c2cccc3ccccc23)c1	8	0	-10	-18	1	45*
COc1ccc(N(CC2CO2)S(=O)(=O)c2ccccc2)cc1 (centres undefined)	-4	-2	-8	2	1	48
COc1cc(/C=C2\SC(=S)N(NS(=O)(=O)c3ccccc3)C2=O)cc(OC)c1OC	-16	-1	-28	-28	0	36
C=CCNC(=S)N/N=C(\C)c1ccc(-n2ccnc2)cc1	-3	-1	0	0	0	13
COc1ccc(/C=N/Nc2ncccc2[N+](=O)[O-])c(OC)c1	-16	-3	-7	-13	-2	50*
C=CC(n1cncn1)C(O)(c1ccccc1)c1ccccc1 (centres undefined)	nt	nt	-7	-12	nt	7
CC(=O)c1ccc(N2CCN(c3ccccc3O)CC2)c([N+](=O)[O-])c1	10	nt	63*	44*	nt	79*
O=C(Nc1ccc(Br)c2ccccc12)c1ccc2ccccc2c1O	12	18	-17	26	5	41*
Cc1ccc(N(C(=O)c2csnn2)C(C(=O)NC2CCCCC2)c2ccccn2)cc1C (centres undefined)	-4	nt	-28	-8	nt	24
CCCCCn1c(=NC(=O)c2ccco2)c(C(=O)OCC)cc2c(=O)n3ccccc3nc21	-5	-2	-24	-15	0	51*
C/C(=N\Nc1nc2ccccc2s1)c1cccs1	-18	0	-22	-19	1	56*
CC(=O)Nc1ccc(Oc2ccc([N+](=O)[O-])cc2Cl)cc1	9	4	0	-8	2	10
COc1ccccc1NC(=O)COc1ccc2c(c1)OCO2	-9	nt	-9	3	nt	31
Cc1ccc(NC(=O)Nc2ccccc2)cc1[N+](=O)[O-]	25*	16	3	26	8	49
O=C(COc1ccc(F)cc1Cl)Nc1ccccc1C(=O)N1CCCCC1	nt	nt	-35	99*	nt	25
CSc1nnc2c3cc(F)ccc3n(C)c2n1	-3	nt	-19	2	nt	19
COc1ccc(OC)c(NC(=O)c2cc(-c3cc(C)c(C)cc3O)n[nH]2)c1	0	nt	-22	-13	nt	26
CC(=O)Nc1ccc(S(=O)(=O)NCCC(=O)OCC(=O)NNC(=O)c2ccccc2)cc1	nt	nt	-8	3	nt	7
O=C(CSc1nnc(-c2c[nH]c3ccccc23)n1CC1CCCO1)Nc1ccc2c(c1)OCCO2 (centres undefined)	-10	0	-19	-22	2	26
COC(=O)c1ccccc1NC(=O)c1ccccc1SC	-23	0	-20	-35	-1	15
S=C(NCCc1ccccc1)Nc1ccc(Cl)cc1	-12	2	1	-1	1	28
